Sampled rows, rich in hits. Any-hit rate of the full collection: about 1.7%.
Cneo AK release: Cryptococcus neoformans lysis via adenylate kinase release; C. neoformans lysis, adenylate kinase release luminescence, 4 h; normalised: neutral wells 0, clomiphene wells 100; lysis activity, % at 15 µM; hit rate 0.2% among 360,000; AID 651654;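 active = mean lysis activity across replicates of at least 80%, whatever share of replicates individually reach that level; inactive = mean lysis activity below 80%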
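Signal: Adenylate kinase release luminescence | Assay system: Log-phase Cryptococcus neoformans yeast cells | Input: Cells at 5 × 10^6 per mL | Buffer or medium: Fresh YPD growth medium | Compound: Single dose | Schedule: Static 4 h at 37 °C with compound, 1 h detection | Controls: Clomiphene | Read-out: Luminescence rise reflecting yeast cell lysis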
CaV13 FRET inh: Disruptors of the CACNA1D IQ motif to Ca2+-dependent inactivation inhibitor domain association, primary screening, Förster resonance energy transfer in intact living …. HEK cells, CFP/YFP FRET ICDI-IQ, plate reader, 10 min; percent FRET-ratio fall versus neutral wells. inhibition, % at 12.3 µM. hit rate 0.098% among 340,000. AID 743397;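 active = mean replicate inhibition of at least 30% and at least 1% of replicates passing that level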;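 also: 0% = median of the neutral control wells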
Ecoli rRNA inh: inhibits bacterial ribosomal RNA function over humanized ribosomes; E. coli WT GFP vs humanized-ribosome RFP mutants, fluorescence, 24 h; hits give low values; DMSO median 0, no signal -100; AID 720706; GFP signal change (wild-type ribosome), % (test concentration not listed); hit rate 1.6% among 350,000;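 active = significant combined selectivity score with lowered wild-type GFP, culture density cut under 30%, mutant RFP and density less affected; inactive = any of these conditions unmet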
F508del corr: correctors of CFTR F508del function in bronchial epithelial cells; CFBE cells, YFP halide quenching; stimulated with forskolin plus potentiator P3; % fluorescence drop versus neutral controls; activity (quench increase), % at 7.58 µM; hit rate 0.36% among 350,000;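 active = mean added fluorescence quench of at least 8% versus neutral control, with both replicates also reaching 8%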;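 also: cells transiently co-express mutant CFTR-F508del with the halide-sensitive YFP; corrector assay measuring rescue of mutant channel to the surface after 24 h compound exposure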
Numbers without * were called inactive; nt = no result shown; + = active, no number; ! = not active in a repeat.

SMILES	Cneo AK release	CaV13 FRET inh	Ecoli rRNA inh	F508del corr
COc1ccc(NC(=S)N(Cc2cccc(Br)c2)CC2CCC(C(=O)O)CC2)cc1 (stereo not drawn)	1.7	nt	-6.0	-1.7
C/C(=C\c1ccco1)C1C(C#N)=C(N)Oc2n[nH]c(-c3ccc(C)cc3)c21 (stereo not drawn)	0.4	-7.2	-27.5*	-3.9
CC(=O)c1ccc(NC(=O)c2ccc(CSc3ccccc3)o2)cc1	nt	7.2	-31.2*	0.9
C=CCn1c(SCC(=O)Nc2nc3ccccc3s2)nc(O)c(CC)c1=O	-2.5	-17.5	-26.8*	2.3
O=C(Nc1ccc2c(c1)[C@@H]1C[C@@H](CC(=O)N3CCCCC3)O[C@H](CO)[C@@H]1O2)c1cccnc1	46.5	nt	-0.9	1.0
C/C=C/c1ccc([C@@H]2[C@H](CO)N(Cc3cccc(F)c3)C23CN(C(=O)CC)C3)cc1	nt	nt	-1.5	1.1
O=C(COC(=O)c1cc([N+](=O)[O-])ccc1N1CCOCC1)Nc1c(Cl)cccc1Cl	nt	-15.0	-10.2	11.1*
CCC(=O)N1C[C@H](C)[C@@H](OC)CN(C)C(=O)c2cc(NC(=O)CC(F)(F)F)ccc2OC[C@@H]1C	nt	nt	1.9	nt
C[C@H](CO)N1C[C@H](C)[C@H](CN(C)Cc2ccc(F)cc2)Oc2ncc(C#Cc3cccnc3)cc2C1=O	1.5	nt	-1.1	-0.6
CCCn1c(CN2CCN(C(=O)OCC)CC2)nc2cc(NC(=O)CC)ccc21	-2.0	-12.8	8.9	8.6*
CCc1ccccc1OCC(=O)NNCC(=O)Nc1cccc(C#N)c1	-1.8	-2.0	-19.5*	-0.6
O=C(O)COC(=O)Cc1ccccc1Nc1c(Cl)cccc1Cl	-0.2	-5.5	nt	16.5*
COc1ccccc1-c1cnc2c(c1)C(=O)N([C@@H](C)CO)C[C@@H](C)[C@H](CN(C)C(=O)c1cccnc1)O2	89.2*!	-7.2	2.5	0.4
Cc1noc(C)c1NC(=O)Nc1ccc2c(c1)C(=O)N([C@H](C)CO)C[C@@H](C)[C@H](CN(C)C(=O)c1ccccc1)OCCCC[C@H](C)O2	-1.8	nt	0.4	0.1
CCOC(=O)C(=CNc1ccc(C(F)(F)F)cc1)C(=O)OCC	nt	-2.7	-22.8*	-1.9
CCC(C)NC(=O)c1nn(Cc2ccccc2)c(=O)c2ccccc12 (stereo not drawn)	3.5	-4.4	1.5	0.4
COc1ccc(C2C(C(=O)c3cccs3)=C(O)C(=O)N2c2cccc(C)n2)cc1OC (stereo not drawn)	nt	-20.5	nt	-0.9
Cc1cc(C)nc(NC(=O)c2ccc(COc3ccccc3Cl)cc2)c1	-2.0	-99.1	-23.8*	-2.2
CC(=O)O[C@H]1C(=O)[C@]2(C)[C@H]([C@H](OC(=O)c3ccccc3)[C@]3(O)C[C@H](OC(=O)[C@H](O)[C@@H](NC(=O)c4ccccc4)c4ccccc4)C(C)=C1C3(C)C)[C@]1(OC(C)=O)CO[C@@H]1C[C@@H]2O	-0.2	-4.7	nt	10.2*
Cc1cc(NC(=O)CS(=O)(=O)c2cn(Cc3ccccc3Cl)c3ccccc23)no1	5.6	-5.6	nt	nt
C[C@H]1CN([C@@H](C)CO)C(=O)c2cc(C#CC3CCCC3)cnc2O[C@@H]1CN(C)C(=O)C1CCCCC1	0.0	nt	4.8	0.7
CC(C)NC(=O)N(C)C[C@H]1Oc2cc(C#CCN(C)C)ccc2S(=O)(=O)N([C@@H](C)CO)C[C@@H]1C	6.7	nt	4.3	3.1
CO[C@@]12[C@@H]3N[C@@H]3CN1C1=C(C(=O)C(N)=C(C)C1=O)[C@@H]2COC(N)=O	nt	-5.3	13.5	14.3*
COc1ccc2nc3c(cc2c1)c(NC(=O)c1cccs1)nn3CC(C)C	-8.6	56.0*	nt	nt
CCC(=O)Nc1ccc2c(c1)OC[C@@H](C)N(CC1CCCCC1)C[C@H](C)[C@H](OC)CN(C)C2=O	nt	nt	3.7	-1.1
SMILES	Cneo AK release	CaV13 FRET inh	Ecoli rRNA inh	F508del corr
Cc1ccc(CNC(=O)c2ccc3c(=O)c(O)c(-c4ccc(C)cc4)[nH]c3c2)cc1	-2.8	-10.1	3.2	14.3*
COc1ccc(/C(C)=N/NC(=O)c2cccc(S(=O)(=O)N3CCCC3)c2)c(O)c1	-3.4	-3.1	-9.3	9.8*
CN(CCOc1ccccc1Cl)Cc1ccccc1	7.3	-4.2	-6.9	-4.7
Cc1ccc2c(c1)CCCN2C(=O)CCc1nc2ccccc2c(=O)[nH]1	-1.1	-6.6	5.6	22.3*
COc1ccc(C2CC(C)(c3ccc(OC)cc3)Nc3ccccc3N2)cc1 (stereo not drawn)	-6.4	-3.9	nt	2.6
CO[C@H]1CN(C)C(=O)c2cc(NC(=O)c3ccc4c(c3)OCO4)ccc2OC[C@@H](C)N(CC2CC2)C[C@H]1C	90.3*	nt	1.1	-0.6
Cc1ccccc1CC1(CO)CCCN(Cc2ccccc2Cl)C1 (stereo not drawn)	3.7	-19.6	-27.8*	-1.9
C[C@@H]1C/C=C\C[C@H](c2ccc3c(c2)OCO3)NC(=O)[C@@H](c2ccccc2)CC(=O)N1	nt	nt	4.8	nt
CCOC(=O)c1c(NC(=O)CSc2nnc(-c3cccc(C)c3)n2CC)sc(C(C)=O)c1C	6.0	1.0	nt	nt
S=C(NCC1CCCO1)N1CCN(Cc2ccccc2Cl)CC1 (stereo not drawn)	2.8	+	-8.0	-0.5
COc1ccc(-c2nc(C(=O)O)cs2)cc1OC	nt	-7.0	3.4	2.2
COc1ccccc1CNC(=O)C[C@H]1C[C@H]2c3cc(NC(=O)Nc4ccccc4F)ccc3O[C@H]2[C@@H](CO)O1	1.4	nt	2.6	1.5
CCOC(=O)c1c(NC(=O)C2c3ccccc3Oc3ccccc32)sc(C(C)=O)c1C	0.9	-7.1	9.7	11.2*
N#Cc1ccc(-c2ccc3c(c2)[C@@H]2[C@@H](CCN2S(=O)(=O)c2ccccc2F)[C@H](CO)N3)cc1	14.3	nt	-17.6	2.4
C[C@H](CO)N1C[C@H](C)[C@@H](CN(C)S(=O)(=O)c2ccc(F)cc2)OCCCC[C@H](C)Oc2ccc(NC(=O)CCC(F)(F)F)cc2C1=O	-0.9	nt	0.9	3.6
O=C(C[C@H]1C=C[C@H](NC(=O)c2cccc(F)c2)[C@H](CO)O1)Nc1nccs1	-26.0	nt	-0.4	-3.2
Cc1ccc(N=C2NC(=O)/C(=C/c3cccn3C)S2)cc1C	-1.9	-4.8	1.6	1.0
CC(C)NC(=O)N(C)C[C@@H]1Oc2c(NC(=O)C3CCCCC3)cccc2C(=O)N([C@@H](C)CO)C[C@@H]1C	83.6*	nt	2.1	-1.3
COc1ccc(C#Cc2ccc3c(c2)[C@H]2[C@H](CCN2C(=O)c2cccc(F)c2)[C@@H](CO)N3)cc1	14.8	nt	-2.8	-1.4
CO[C@@H]1CN(C)C(=O)c2cc(NS(C)(=O)=O)ccc2OC[C@H](C)N(C(=O)C2CCCCC2)C[C@H]1C	-0.7	nt	2.3	1.6
Cc1ccc(NS(=O)(=O)c2cccc(C(=O)NC3CC3)c2)c(C)c1	-0.8	-2.5	13.6	-0.7
CC1c2ccsc2CCN1S(=O)(=O)c1cccs1 (stereo not drawn)	nt	-3.7	-28.8*	1.6
COc1cccc(S(=O)(=O)N(C)C[C@@H]2Oc3cc(C4=CCCC4)ccc3S(=O)(=O)N([C@H](C)CO)C[C@H]2C)c1	1.5	nt	3.4	10.7*

Source: PubChem
